Test results: PubChem BioAssay AID588558 (Sanford-Burnham Center for Chemical Genomics, 2011)
Active and inactive are the calls of the source.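 The calls were made as follows: active = mean IC50 of 20 µM or lower in the 24 hour cytotoxicity test; inactive = the rest.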

System: CHO-XBP1 cytotoxicity, ATPlite luminescence, 24 h
Test: CHO-XBP1 cell viability loss – 24 h exposure, ATPlite luminescence, cytotoxicity control for UPR apoptotic arm activator project, SAR follow-up (AID 588558)
Outline: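 System: CHO-XBP1 cells (Chinese hamster ovary XBP1 reporter line) / Quantity: 1000 CHO-XBP1 cells per well / Medium: F12 with 10% FBS / Doses: compound dose series, final DMSO at most 1% / Schedule: 24 h compound exposure at 37 °C / Detection: ATPLite 1-Step luminescence after 10 min at room temperature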

SMILES	IC50
O=C(Nc1nc2cc(F)ccc2s1)c1ccccn1	1260 nM
O=C(Nc1ccc(S(=O)(=O)N2CCC(F)CC2)cc1)c1ccc([N+](=O)[O-])o1	24700 nM (inactive)
O=C(Nc1nc2ccc(Cl)cc2s1)c1ccccn1	1360 nM
O=C(Nc1nc2ccc(F)cc2s1)c1ccccn1	1990 nM
O=C(Nc1nc2c(F)cc(F)cc2s1)c1ccccn1	1590 nM
O=C(Nc1nc2cc(F)cc(F)c2s1)c1ccccn1	1050 nM
O=C(Nc1nc2c(Cl)cc(Cl)cc2s1)c1ccccn1	8770 nM
Cc1cc(C)c2nc(NC(=O)c3ccccn3)sc2c1	3750 nM
O=C(Nc1nc2ccc(F)c(F)c2s1)c1ccccn1	1190 nM
O=C(Nc1nc2cc(F)c(F)cc2s1)c1ccccn1	1810 nM
O=C(Nc1nc2ccc(C(F)(F)F)cc2s1)c1ccccn1	970 nM
O=C(Nc1nc2c(F)ccc(F)c2s1)c1ccccn1	1060 nM
O=C(Nc1ccc(S(=O)(=O)N2CCCCC2)cc1)c1ccc([N+](=O)[O-])o1	> 80000 nM (inactive)
O=C(Nc1ccc(S(=O)(=O)N2CCC(Cl)CC2)cc1)c1ccc([N+](=O)[O-])o1	> 80000 nM (inactive)
O=C(Nc1ccc(S(=O)(=O)N2CCNCC2)cc1)c1ccc([N+](=O)[O-])o1	> 80000 nM (inactive)
O=C(Nc1ccc(S(=O)(=O)c2ccccc2)cc1)c1ccc([N+](=O)[O-])o1	18500 nM
O=C(Nc1nc2c(F)cccc2s1)c1ccccn1	1420 nM
O=C(Nc1ccc(S(=O)(=O)N2CCC3(CCCCC3)CC2)cc1)c1ccc([N+](=O)[O-])o1	9050 nM
O=C(Nc1ccc(S(=O)(=O)C2CCOCC2)cc1)c1ccc([N+](=O)[O-])o1	37600 nM (inactive)
O=C(Nc1ccc(S(=O)(=O)N2CCC(O)CC2)cc1)c1ccc([N+](=O)[O-])o1	27900 nM (inactive)
O=C(Nc1ccc(S(=O)(=O)N2CCCC2)cc1)c1ccc([N+](=O)[O-])o1	19200 nM
O=C(Nc1nc2cccc(F)c2s1)c1ccccn1	1760 nM
O=C(Nc1ccc(S(=O)(=O)N2CCOCC2)cc1)c1ccc([N+](=O)[O-])o1	32300 nM (inactive)
O=C(Nc1nc2c(F)c(F)ccc2s1)c1ccccn1	1350 nM
CC(C)(C)C1CCN(S(=O)(=O)c2ccc(NC(=O)c3ccc([N+](=O)[O-])o3)cc2)CC1	2680 nM
CC1CN(S(=O)(=O)c2ccc(NC(=O)c3ccc([N+](=O)[O-])o3)cc2)CC(C)O1 (stereo not given)	34900 nM (inactive)
O=C(Nc1ccc(S(=O)(=O)C2CCCCC2)cc1)c1ccc([N+](=O)[O-])o1	22100 nM (inactive)
O=C(Nc1ccc(S(=O)(=O)N2CCOCC2)cc1)c1ccc([N+](=O)[O-])s1	> 80000 nM (inactive)
CC1CCN(S(=O)(=O)c2ccc(NC(=O)c3ccc([N+](=O)[O-])o3)cc2)CC1	32200 nM (inactive)
CC1(C)CCN(S(=O)(=O)c2ccc(NC(=O)c3ccc([N+](=O)[O-])o3)cc2)CC1	18000 nM
